# According to publication PMC5614685 (Biochemistry and Biophysics Reports, 2017):
# Like-named read-outs stand apart in the source and are kept apart here. Bridge positions count the residues as written; N and C are the ends. Ends that are not written are not given here. Peptide text beside a SMILES is read from it.
# T1: ActRIIB-Fc (Homo sapiens, UniProt Q13705)
# T1 sequence (Q13705 19-135): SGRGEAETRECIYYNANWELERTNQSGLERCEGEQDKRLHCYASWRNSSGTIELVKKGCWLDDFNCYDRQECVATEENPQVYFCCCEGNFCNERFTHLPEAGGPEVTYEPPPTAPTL
# T2: ActRIIB-Fc (extracellular domain of human ActRIIB, activin receptor type-2B, fused to human IgG-Fc) (human, UniProt Q13705 19-135)
# T2 sequence: T1 sequence (Q13705 19-135)
# B1: BMP9: bone morphogenetic protein 9, R&D Systems (3209-BP) (protein, UniProt Q9UK05 320-429, looked up)
# Growth/differentiation factor …: SAGAGSHCQKTSLRVNFEDIGWDSWIIAPKEYEAYECKGGCFFPLADDVTPTKHAIVQTLVHLKFPTKVGKACCVPTKLSPISVLYKDDMGVPTLKYHYEGMSVAECGCR
# Columns and labels:
# [1] = molecular target: T1, ActRIIB-Fc; test: SPR binding assay, ActRIIB-Fc
# Method in brief: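 ActRIIB-Fc immobilized on a CM5 chip by amine coupling to about 3000 RU in PBS/0.01% P20 at 22 °C. Peptide concentration series injected in PBS/0.01% P20/1% DMSO at 75 μL/min: 60 s contact, up to 60 s dissociation. Double-referenced data globally fitted to a 1:1 model for kon and koff, KD = koff/kon. For fast off-rates, KD from a steady-state 1:1 fit.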
# [2] = molecular target: T3, ActRIIA-Fc (Homo sapiens, UniProt P27037); test: SPR binding assay, ActRIIA-Fc
# Method in brief: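 ActRIIA-Fc amine-coupled to a CM5 chip to about 9000 RU in PBS/0.01% P20 at 22 °C. Peptide concentration series run in PBS/0.01% P20/1% DMSO at 75 μL/min: 60 s association, up to 60 s dissociation. Sensorgrams double-referenced and globally fitted to a 1:1 model, KD = koff/kon. For fast off-rates, KD taken from a 1:1 steady-state fit.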
# [3] = molecular target: T1, ActRIIB-Fc; test: Plate ELISA, ligand binding of ActRIIB-Fc; details: ligand directly coated; HRP anti-human IgG Fc, chemiluminescence
# [4] = molecular target: T3, ActRIIA-Fc; test: Plate ELISA, ligand binding of ActRIIA-Fc; details: ligand directly coated; HRP anti-human IgG Fc, chemiluminescence
# Method in brief: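 Wells coated directly with each ligand overnight at 4 °C, then blocked with 0.5% BSA in PBS for 2 h at room temperature. ActRIIA-Fc added, then washed three times with PBST. Bound Fc protein detected with HRP goat anti-human IgG Fc (5000-fold dilution in 0.5% BSA/PBS) and a chemiluminescence reagent.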
# Target sequence in this assay (P27037 20-134 limits assumed): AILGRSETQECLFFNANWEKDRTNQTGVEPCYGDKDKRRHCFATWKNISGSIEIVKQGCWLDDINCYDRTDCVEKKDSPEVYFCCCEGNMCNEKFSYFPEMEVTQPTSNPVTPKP
# [5] = tested on: mice; details: injection to mice; ref Suragani et al. [9]; cited from earlier work
# [6] = molecular target: T2, ActRIIB-Fc (extracellular domain of …); test: SPR
# [7] = molecular target: ActRIIA-Fc (UniProt P27037); test: SPR
# Chain of ActRIIA-Fc (UniProt P27037) (P27037 20-135): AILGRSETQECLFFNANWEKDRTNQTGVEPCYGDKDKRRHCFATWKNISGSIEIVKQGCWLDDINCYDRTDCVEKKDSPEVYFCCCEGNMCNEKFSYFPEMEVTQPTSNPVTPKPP
# [8] = tested on: ActRIIB-Fc/ActRIIA-Fc; details: ref [3]; cited from earlier work
# [9] = molecular target: T2, ActRIIB-Fc (extracellular domain of …); test: SPR; remark: listed apart in the source
molecule,measurement,setting,value
CC[C@H](C)[C@@H]1NC(=O)[C@H](CCCNC(=N)N)NC(=O)[C@H](CCCNC(=N)N)NC(=O)[C@H](C(C)C)NC(=O)[C@H](CO)NC(=O)[C@H]([C@@H](C)O)NC(=O)CNC(=O)[C@H](Cc2ccccc2)NC(=O)[C@@H](NC(=O)[C@@H](N)C(C)C)CSSC[C@@H](C(=O)N[C@H](C(=O)O)C(C)C)NC1=O [AR2mini] (H-VCFGTSVRRICV-OH; disulfide 2-11),koff,[1],> 0.1 s⁻¹
C[C@@H]1NC(=O)[C@H](CCCNC(=N)N)NC(=O)[C@H]([C@@H](C)O)NC(=O)[C@@H](NC(=O)[C@H](CCC(N)=O)NC(=O)[C@H](Cc2ccccc2)NC(=O)[C@@H]2CCCN2)CSSC[C@@H](C(=O)N[C@H](C(=O)N[C@@H](CCCCN)C(=O)N[C@@H](CO)C(=O)O)[C@@H](C)O)NC(=O)[C@H](Cc2ccc(O)cc2)NC(=O)[C@H](Cc2ccc(O)cc2)NC(=O)[C@H](Cc2c[nH]c3ccccc23)NC(=O)CNC(=O)[C@H](CC(=O)O)NC(=O)[C@H](CCCNC(=N)N)NC1=O [AR8] (H-PFQCTRARDGWYYCTKS-OH; disulfide 4-14),koff,[1],> 0.1 s⁻¹
CC(C)C[C@@H]1NC(=O)[C@H]([C@@H](C)O)NC(=O)[C@H](CCCCN)NC(=O)[C@@H]2CCCN2C(=O)[C@H](Cc2c[nH]c3ccccc23)NC(=O)[C@@H](NC(=O)[C@H](CCCCN)NC(=O)[C@H](Cc2ccc(O)cc2)NC(=O)[C@@H](N)Cc2c[nH]cn2)CSSC[C@@H](C(=O)N[C@@H](Cc2c[nH]c3ccccc23)C(=O)N[C@@H](CC(N)=O)C(=O)N[C@@H](Cc2c[nH]cn2)C(=O)O)NC(=O)[C@H](CCCCN)NC(=O)[C@H](Cc2ccccc2)NC1=O [AR9] (H-HYKCWPKTLFKCWNH-OH; disulfide 4-12),koff,[1],0.049 s⁻¹
same,Kd,[2],> 100 µM
"GDF11: growth differentiation factor 11, R&D Systems (1958-GD)","binding to ActRIIB-Fc (plate ELISA), in words",[3],"binds to activin A, MSTN, and GDF11 in a concentration-dependent manner"
same,"binding to ActRIIA-Fc (plate ELISA), in words",[4],binds to activin A and GDF11
same,"anemia, in words",[5],causes anemia
"MSTN: recombinant mature human MSTN (myostatin), ActRIIB ligand","binding to ActRIIB-Fc (plate ELISA), in words",[3],"binds to activin A, MSTN, and GDF11 in a concentration-dependent manner"
same,"binding to ActRIIA-Fc (plate ELISA), in words",[4],but not MSTN
"activin A: ActRIIB ligand, purchased from R&D Systems (338-AC)","binding to ActRIIB-Fc (plate ELISA), in words",[3],"binds to activin A, MSTN, and GDF11 in a concentration-dependent manner"
same,"binding to ActRIIA-Fc (plate ELISA), in words",[4],binds to activin A and GDF11
VCFGTSVRRICV-OH (disulfide 2-11 (inferred)) [AR2mini],Kd,[6],1.8 µM
same,Kd,[7],19 µM
B1,"PPI with ActRIIB-Fc/ActRIIA-Fc, in words",[8],have been previously reported
PFQCTRARDGWYYCTKS-OH (disulfide 4-14 (inferred)) [AR8],Kd,[9],3.6 µM
same,Kd,[7],18 µM
HYKCWPKTLFKCWNH-OH (disulfide 4-12 (inferred)) [AR9],Kd,[6],0.86 µM
VCDGTSVPRICV-OH (disulfide 2-11 (inferred)) [AR2mut],Kd,[6],> 100 µM
